One may read the ED50 as the midpoint of the dose-response relation. Read a high ED50 as weaker potency. What is called pKa is the negative logarithm of the acid dissociation constant. A higher pKa goes with a group that holds its proton tightly. A word on the logP: it is the decadic logarithm of the partition coefficient of the neutral form, usually between octanol and water.

Here are results for 14 molecules from ChEMBL document CHEMBL1128732, “Synthesis and anticonvulsant activity of N-benzylpyrrolo[2,3-d]-, -pyrazolo[3,4-d]-, and -triazolo[4,5-d]pyrimidines: imidazole ring-modified analogues of 9-(2-fluorobenzyl)-6-(methylamino)-9H-purine” (J Med Chem, 1995).

Data set [1] has as its system Rattus norvegicus. Nature of the data set: The compound was tested for anticonvulsant activity against maximal electroshock-induced seizures after intraperitoneal administration in rats. In kind it is functional. In outline: (§1)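 Male Wistar rats (Charles River) challenged with maximal electroshock. ED50 is the dose protecting 50% of animals against the hind limb extensor component, calculated by the Miller–Tainter method. With standard error: at least 12 animals per dose level, four doses per compound. Without standard error: three doses, six animals per point. Some compounds were given as the hydrochloride.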
A general note: The maximal electroshock test induces tonic seizures with an electrical stimulus.

In data set [2] the test system is Rattus norvegicus. In words: The compound was tested for anticonvulsant activity against maximal electroshock-induced seizures after peroral administration in rats. In kind it is functional. Put shortly:
as §1

Data set [3] can be described thus: pKa value of the compound. In kind it is physicochemical.
The nature of data set [4]: Partition coefficient (logP). In kind it is physicochemical. Conditions: octanol/water. In outline: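 Octanol–water partition measured with a carbonate-buffered aqueous phase adjusted to pH 10.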

A value given as a limit tells only on which side of the number the result lay.

Regarding `Nc1ncnc2c1cnn2Cc1ccccc1`, the ED50 in data set [1] (Rattus norvegicus, ip) is more than 25 mg/kg.
On to `CN(C)c1ncnc2c1ccn2Cc1ccccc1F`, for which the ED50 in data set [1] was 11 mg/kg; in data set [2], 12 mg/kg.
Take `CNc1ncnc2c1cnn2Cc1ccccc1`: the ED50 in data set [1] (Rattus norvegicus, ip) was determined as 7 mg/kg; in data set [2] (Rattus norvegicus, po), 15 mg/kg.
In the case of `CNc1ncnc2c1nnn2Cc1ccccc1F`, the pKa in data set [3] turned out to be 2.49. The ED50 in data set [1] (Rattus norvegicus, ip) came to 3 mg/kg; in data set [2] (Rattus norvegicus, po), 8 mg/kg. The same molecule came in with a logP in data set [4] of 2.05.
Take `Nc1ncnc2c1cnn2Cc1ccccc1F`: the median effective dose (ED50) was found to be 8 mg/kg in data set [1] (Rattus norvegicus, ip) and 14 mg/kg in data set [2] (Rattus norvegicus, po).
For the molecule `c1ccc(Cn2ccc3c(NC4CC4)ncnc32)cc1`, it took a dose of 36 mg/kg to reach the 50% effect level in data set [1] (Rattus norvegicus, ip) (ED50).
Still for that read-out and setting: the same measure for `Fc1ccccc1Cn1ccc2c(NC3CC3)ncnc21`: more than 50 mg/kg.
Consider `CNc1ncnc2c1cnn2Cc1ccccc1F`, for which the pKa in data set [3] turned out to be 4.4. In addition, the ED50 in data set [1] (Rattus norvegicus, ip) turned out to be 6 mg/kg; in data set [2] (Rattus norvegicus, po), 8 mg/kg. The molecule further had a logP in data set [4] of 1.94.
In turn, `CNc1ncnc2c1ccn2Cc1ccccc1F` returned a pKa in data set [3] of 5.56. Further, the ED50 in data set [1] (Rattus norvegicus, ip) is 6 mg/kg; in data set [2] (Rattus norvegicus, po), 12 mg/kg. For the same molecule, in data set [4], the logP was 2.11.
In data set [1] (Rattus norvegicus, ip), `Nc1ncnc2c1nnn2Cc1ccccc1F` gave an ED50 of more than 25 mg/kg.
In data set [1], `CN(C)c1ncnc2c1ccn2Cc1ccccc1` displayed an ED50 of 15 mg/kg.
Take `Nc1ncnc2c1ncn2Cc1ccccc1F`: the ED50 in data set [1] turned out to be 4.5 mg/kg; in data set [2], 12 mg/kg.
For `CNc1ncnc2c1ncn2Cc1ccccc1F` [BW-A78U], in that order: 1.7 mg/kg and 2.5 mg/kg.
On the same counts, the results for `O=C1NC(=O)C(c2ccccc2)(c2ccccc2)N1` [PHENYTOIN] are 10 mg/kg and 20 mg/kg.
